This is a sample that favours compounds with a hit; in the whole collection about 2.3% have one here.
TCR-CD3 inh – blocks the human TCR-CD3 interaction. 360,000 compounds, 0.37% hits. TAMRA-labeled TCR probe fluorescence, biochemical. inhibition, % at 9.4 µM; in the data active = inhibition above about 19%;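 note: recombinant mutant TCR 2C K166C tagged with TAMRA read by polarization; 0% = receptor in buffer alone and 100% = receptor with positive control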
SIAE primary – blocks human sialic acid acetylesterase | SIAE FP-Rh probe binding, fluorescence polarization | 370,000 compounds, 0.69% hits | AID 1053197 | inhibition, % at 9.66 µM;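 active = inhibition above a cutoff: mean of compounds within the control limits plus 3 SD of those, cut at about 17% in these data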;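 note: 0% = plate median of compound wells and 100% = probe without SIAE protein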
HTRA1 inhibitor – HTRA1 (human) protease inhibition | recombinant HTRA1, FP-rhodamine activity-based probe, fluorescence polarization | inhibition, % at 5.96 µM | 340,000 compounds, 0.5% hits; in the data active = inhibition above about 36%;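 note: 0% = enzyme with DMSO and 100% = wells lacking enzyme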
Target sequence (Q92743 whole entry, looked up): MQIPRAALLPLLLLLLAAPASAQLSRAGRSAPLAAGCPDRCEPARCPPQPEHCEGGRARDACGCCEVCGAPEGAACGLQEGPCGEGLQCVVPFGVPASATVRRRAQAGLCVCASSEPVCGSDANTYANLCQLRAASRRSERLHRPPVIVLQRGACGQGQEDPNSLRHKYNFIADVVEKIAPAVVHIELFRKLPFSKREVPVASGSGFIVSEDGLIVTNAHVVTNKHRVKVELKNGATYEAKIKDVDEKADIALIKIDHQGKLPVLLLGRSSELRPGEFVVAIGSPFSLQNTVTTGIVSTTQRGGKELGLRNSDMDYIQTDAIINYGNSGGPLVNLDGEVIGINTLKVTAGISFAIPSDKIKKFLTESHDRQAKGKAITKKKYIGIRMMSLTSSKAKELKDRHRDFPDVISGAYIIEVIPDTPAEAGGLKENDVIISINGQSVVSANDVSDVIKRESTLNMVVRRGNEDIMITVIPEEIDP
ABHD4 inh – ABHD4 (mouse) inhibition, primary FP screen; Q8VD66; purified mABHD4, FP-Rh probe fluorescence polarization; inhibition, % at 8.92 µM; 370,000 compounds, 0.54% hits; AID 720543;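 active = inhibition exceeding the mean over every tested compound plus 3 SD, cut at about 30% in these data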;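 note: 0% = plate median of compound wells and 100% = S159A mutant with DMSO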
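Test system: mABHD4 protein; Read-out basis: % inhibition; Incubation: 45 min + 60 min at 25 °C; Repeats: single replicate; Technique: fluorescence polarization with parallel and perpendicular emission, 525/598 nm; Compound: 8.92 µM, single dose; Benchmarks: full inhibition S159A mutant plus DMSO, zero as sample-well median.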
pPAFAH inh – inhibitors of human plasma PAF acetylhydrolase (pPAFAH). Q13093. recombinant pPAFAH, FP-rhodamine probe fluorescence polarization. inhibition, % at 3.39 µM. 330,000 compounds, 1.5% hits. AID 463082;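 active = inhibition above the mean inhibition across the screen plus 3 SD, cut at about 25% in these data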;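 note: inhibitors block binding of the rhodamine activity-based probe so polarization drops; 0% = enzyme with DMSO and 100% = wells lacking pPAFAH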
ABHD4 confirm – ABHD4 (mouse) inhibition, FP confirmation. 1,800 compounds, 55% hits. AID 720658. inhibition, % at 8.92 µM. purified mABHD4, FP-Rh probe fluorescence polarization. shares compounds with ABHD4 inh;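 active = mean inhibition across replicates above the hit cutoff set in the primary screen, cut at about 30% in these data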;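 note: 0% = wild-type ABHD4 with DMSO and 100% = catalytically dead S159A mutant with DMSO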
Active calls of the source: *; . = no result given.

SMILES	TCR-CD3 inh	SIAE primary	HTRA1 inhibitor	ABHD4 inh	pPAFAH inh	ABHD4 confirm
COc1cccc(C(=O)CC(=O)C(=O)Nc2cc(OC)ccc2OC)c1	-6	2	2	32*	7	8
COc1ccc(N2CCN(C(=O)Cn3cncn3)CC2)cc1	11	6	1	37*	-3	3
O=C(N1CCCC1)n1ncc(-c2ccc(-c3ccccc3)cc2)n1	.	-7	.	47*	.	42*
C=CCN1C(=O)[C@H](CC(=O)NCc2cccc(C(F)(F)F)c2)[C@@]2(C(=O)OCC)CCCC=C12	.	1	.	-2	.	.
COc1ccc(C2=NN(c3ccc(C(=O)O)cc3)C(c3ccc(OC)c(OC)c3)C2)cc1 (stereo not drawn)	3	-8	-2	69*	27*	78*
CC(=NNc1nc2ccccc2o1)c1ncccn1	-2	7	11	31*	.	24
CCCCC#Cc1ccccc1COC[B-](F)(F)F	-2	9	.	75*	.	75*
O=C(Nc1ccccc1)Nc1c(-c2ccc(F)cc2)nc2ncccn12	.	3	.	8	.	.
CC1(C)CC(=O)C(C=Nc2ccc3c(c2)OCO3)=C(O)C1	1	7	2	4	5	.
COC(=O)C1=C(C)N(Cc2ccccc2C(F)(F)F)C(=NCc2ccc(OC)cc2)NC1c1cccc(F)c1 (stereo not drawn)	-4	1	.	42*	.	66*
O=C(O)CC/C(=C\c1ccccc1[N+](=O)[O-])c1nc2ccccc2s1	4	-10	4	-1	0	.
Cc1ccc(/C=C2/C(=O)c3ccc(C(=O)O)cc3C2=O)o1	4	-23	22	34*	.	-6
N#Cc1c(N)[nH]c(C(=O)c2ccccc2)c1-c1ccc(Br)cc1	2	1	.	10	.	.
CC(C)NC(=O)[C@]1(C#N)CC(=O)N(C)[C@@H]1c1ccccc1	.	8	.	5	.	.
CCOc1ccccc1N1CN(C2CCCCC2)CNC1=S	-6	5	.	70*	2	1
Cc1cccn2c(=O)c3cc(C#N)c(=N)n(CCCN4CCOCC4)c3nc12	-12	4	3	-7	-3	.
C[C@H]1CN([C@@H](C)CO)C(=O)c2cccc(NC(=O)Nc3ccc(C(F)(F)F)cc3)c2O[C@@H]1CN(C)C(=O)Nc1ccc(F)cc1	5	-56	-46	-31	3	.
Cc1cccc(NC(=O)Nc2ccccc2C(=O)N2CCCC2)c1	.	0	.	3	.	.
Cc1ccc(-c2c(NC(=O)C3CC3)nc3ncccn23)cc1	.	-1	.	2	.	.
CCOc1ccc(S(=O)(=O)Nc2ccc(C(=O)NCC3(N4CCCCC4)CCCCC3)cc2)cc1	1	7	-3	1	-5	.
CC(=O)Nc1ccc(NC(=O)CSc2nnc(-c3cccs3)o2)cc1	.	0	.	-3	.	.
Oc1ccc2ccccc2c1N=Nc1ccccn1	1	2	14	50*	14	53*
Cc1cccc(-c2ccc(O)cc2CN2CCN(c3ncc(Cc4ccccc4)cn3)CC2)c1	1	-16	.	-4	.	.
O=C(CSc1nc2ccccc2c(=O)n1-c1ccc(F)cc1)Nc1ccc(Cl)c(S(=O)(=O)N2CCOCC2)c1	13	-58	-48	-58	0	.
O=C(CN1C(=O)/C(=C2\SC(=S)N(CCS(=O)(=O)O)C2=O)c2ccccc21)Nc1cccc(Br)c1	9	-3	-39	67*	0	83*
SMILES	TCR-CD3 inh	SIAE primary	HTRA1 inhibitor	ABHD4 inh	pPAFAH inh	ABHD4 confirm
CCOc1ccc(CCNC(=O)CS(=O)Cc2nc(-c3ccc(C)cc3)oc2C)cc1 (stereo not drawn)	2	-2	1	30*	3	-14
CC(=O)c1ccc(OCC(=O)NC2CCCCCC2)cc1	5	3	4	2	1	.
Cc1cc(NCc2ccccn2)n2ncc(-c3ccc(Cl)cc3)c2n1	-1	7	.	48*	17	64*
COc1cc(-c2csc(C)n2)ccc1O	6	4	0	8	2	.
CC(=O)c1ccc2c(c1)N(Cc1ccc3ccccc3c1)C(=O)C(C)S2 (stereo not drawn)	4	1	.	-9	.	.
Cn1nnnc1SCC(=O)NCc1ccccc1	1	-1	0	-4	6	.
Cc1c(C)n2c(SCC(=O)NC3CCCCC3)nnc2[nH]c1=O	-4	-2	6	31*	7	5
Nc1ccc(Br)c2cccnc12	6	4	20	40*	10	16
O=C(CCCN=C1NS(=O)(=O)c2ccccc21)OCC(=O)c1ccccc1	-2	-5	2	-1	4	.
O=C1SC(SCc2ccccc2)=N/C1=C\c1ccco1	9	7	-5	30*	33*	4
COc1cccc(C(C(=O)NC2CCCC2)N2CCN(c3cc(C)ccc3C)CC2)c1OC (stereo not drawn)	1	2	.	48*	.	6
C[C@@H](CO)NC(=O)[C@H]1O[C@@H](n2ccc(=O)[nH]c2=O)[C@H](O)[C@@H]1O	-3	7	.	6	.	.
O=C(O)c1cccc(NC(=O)c2ccc3c(c2)C(=O)N(c2ccccc2)C3=O)c1	-1	-2	-3	4	-9	.
O=C(CC1CCCC1)N[C@@H](Cc1cccnc1)C(=O)N1CCC[C@H]1C(=O)NCCc1ccccc1Cl	-4	1	.	4	.	.
COCCCNC(=O)c1ccc(Cn2c(=O)c3ccccc3n(Cc3ccc([N+](=O)[O-])cc3)c2=O)cc1	.	5	.	0	.	.
O=C(O)c1cc(NN=Nc2cccc(S(=O)(=O)O)c2)cc([N+](=O)[O-])c1	7	-10	3	39*	10	35*
O=C(O)c1cc(N/N=C2/CC(c3ccccc3)Oc3ccccc32)ccc1Cl (stereo not drawn)	0	7	4	32*	34*	72*
CCCc1cc(=O)n(-c2nc3ccccc3s2)[nH]1	1	12	4	1	3	.
CC1=C(C#N)C(=O)NC(=O)/C1=C\c1ccc(-c2ccc(C)cc2[N+](=O)[O-])o1	-10	-39	18	32*	.	33*
Oc1ccc(C=NNc2nc3ccccc3s2)c(O)c1	6	-2	35	43*	.	36*
O=C(COC(=O)c1ccccn1)NCc1cccc(Cl)c1	-3	-2	-7	2	.	.
O=C(CNc1cccc2ccccc12)N/N=C/c1ccccn1	3	16	.	39*	11	31*
O=C(O)c1cccc(Nc2nc(-c3cc4ccccc4oc3=O)cs2)c1	5	-32	1	30*	.	49*
CC1OC23CCCCC2C(C#N)(C(=N)O3)C1(C#N)C#N (stereo not drawn)	-3	5	5	8	3	.
c1ccc(-c2sc3ccccc3c2-c2ccc(OCCN3CCCC3)cc2)cc1	0	2	-27	31*	7	28
O=C(NN1C(=O)/C(=C/c2ccc(O)c([N+](=O)[O-])c2)SC1=S)c1ccccc1Cl	-12	-8	3	49*	22	37*
COc1ccc(C2NCCc3c2[nH]c2ccccc32)cc1CSc1nc2ccccc2s1 (stereo not drawn)	-5	17	-25	30*	3	34*
COc1cc2cc(C)nc(Cc3cccc4ccccc34)c2cc1OC	2	0	-18	33*	3	41*
